Cneo AK release: Cryptococcus neoformans lysis via adenylate kinase release | C. neoformans lysis, adenylate kinase release luminescence, 4 h; normalised: neutral wells 0, clomiphene wells 100 | lysis activity, % at 15 µM | hit rate 0.2% among 360,000 | AID 651654;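 active = mean lysis activity across replicates of at least 80%, whatever share of replicates individually reach that level; inactive = mean lysis activity below 80%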
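Assay system: Cryptococcus neoformans yeast cells / Dosing: single-point compound dose / Timing: 4 h at 37 °C static, read 1 h later / Measured by: luminescence of released adenylate kinase using an AK detection reagent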
CFTR F508del cor: CFTR F508del correction in bronchial cells; CFBE cells, YFP halide quenching; stimulated with forskolin plus potentiator P3; % fluorescence drop versus neutral controls; hit rate 0.36% among 350,000; activity (quench increase), % at 7.58 µM; AID 720511;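 active = mean added fluorescence quench of at least 8% versus neutral control, with both replicates also reaching 8%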;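 also: cells transiently co-express mutant CFTR-F508del with the halide-sensitive YFP; corrector assay measuring rescue of mutant channel to the surface after 24 h compound exposure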
Env fusion inh: inhibitors of HIV Env-mediated cell fusion. HeLa-JRFL Env/CEM21 cell fusion, luciferase. inhibition, % at 12.3 µM. hit rate 1.1% among 360,000;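 active = mean replicate inhibition score of at least 50 and every replicate individually at or above 50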
INS-1E GSIS act: GLuc luminescence reporter in INS-1E cells, primary screen for activators of glucose-dependent secretion of insulin | AID 743287 | activation, % at 16.6 µM | INS-1E GLuc reporter insulin secretion, 2-3 h | hit rate 0.61% among 370,000;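 active = lowest replicate activation of at least 40%, so every replicate reaches that level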
rRNA inh HTS: selective bacterial rRNA inhibition in E. coli. E. coli WT GFP vs humanized-ribosome RFP mutants, fluorescence, 24 h; active compounds read low; DMSO median 0, no signal -100. GFP signal change (wild-type ribosome), % (concentration not given with the values). hit rate 1.6% among 350,000. AID 720706;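 active = significant combined selectivity score with lowered wild-type GFP, culture density cut under 30%, mutant RFP and density less affected; inactive = any of these conditions unmet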
miR122 inh: blocks miR-122 activity in Huh7 sensor cells. Huh7 miR-122 Renilla luciferase sensor, 48 h; neutral wells = 0, positive control = 100. activation (reporter increase), % at 12.5 µM. hit rate 0.3% among 340,000. AID 602342;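 active = mean replicate activation score at least 90 and every replicate individually at or above 90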;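 also: higher luciferase means less miR-122 activity so hits act as miR-122 inhibitors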
A number is an active result; [ ] = another dose, or the depositor's remark. The list is not random: actives were taken first. Their share in the collection is about 3.1%.

What do the screens show for `O=C(N[C@H]1CC[C@H](CCNS(=O)(=O)Cc2ccccc2)O[C@H]1CO)c1ccc2c(c1)OCO2`?
Cneo AK release: inactive; CFTR F508del cor: inactive; Env fusion inh: inactive; INS-1E GSIS act: inactive; rRNA inh HTS: inactive

What do the screens show for `COc1ccc(-c2csc(NC(=O)CCNC(=O)c3ccco3)n2)cc1OC`?
Cneo AK release: inactive; CFTR F508del cor: inactive; INS-1E GSIS act: inactive; rRNA inh HTS: inactive; miR122 inh: inactive

Results for COc1ccc(-c2ccc3c(N)c(C(=O)c4ccc(OC)c(OC)c4)sc3n2)cc1 ?
Cneo AK release: inactive; Env fusion inh: inactive; INS-1E GSIS act: 172; miR122 inh: inactive

Results for Cc1cccc(OCC(=O)NNC(=O)Cn2c(=O)cnc3ccccc32)c1 ?
Cneo AK release: inactive; CFTR F508del cor: inactive; Env fusion inh: inactive; INS-1E GSIS act: inactive; rRNA inh HTS: inactive; miR122 inh: inactive

Results for C/C=C/c1ccc([C@H]2[C@@H](CNC(=O)CC)N(C(=O)COC)[C@H]2CO)cc1 ?
Cneo AK release: inactive; CFTR F508del cor: 14; INS-1E GSIS act: inactive; rRNA inh HTS: inactive; miR122 inh: inactive

Results for C=CCC[C@H](Cc1ccc(F)cc1)C(=O)OC[C@@H](NC(=O)[C@H](CC=C)CC(=O)NCCO)C(C)(C)C ?
Cneo AK release: inactive; CFTR F508del cor: inactive; Env fusion inh: 90; rRNA inh HTS: inactive; miR122 inh: inactive

What do the screens show for `S=C(c1ccc(-c2ccc(Br)cc2)o1)N1CCOCC1`?
Cneo AK release: inactive; CFTR F508del cor: inactive; Env fusion inh: inactive; INS-1E GSIS act: inactive; rRNA inh HTS: -30; miR122 inh: inactive

How did O=C(C[C@H]1C=C[C@@H](NC(=O)C2CCC2)[C@H](CO)O1)NC1CCC1 do in these assays?
Cneo AK release: inactive; CFTR F508del cor: inactive; Env fusion inh: inactive; INS-1E GSIS act: inactive; rRNA inh HTS: inactive; miR122 inh: inactive

Results for CCCC(=O)NC(c1ccc(N(C)C)cc1)c1ccc2cccnc2c1O (stereo not given) ?
Cneo AK release: inactive; CFTR F508del cor: 9.8; Env fusion inh: inactive; rRNA inh HTS: inactive; miR122 inh: inactive

Results for O=S(=O)(c1cc(F)ccc1F)N1CCC2(CC1)OCCO2 ?
Cneo AK release: inactive; CFTR F508del cor: inactive; Env fusion inh: 59.7; INS-1E GSIS act: inactive; rRNA inh HTS: inactive

Results for CO[C@@H]1CN(C)C(=O)c2ccc(NC(C)=O)cc2OC[C@H](C)N(Cc2cc(F)ccc2F)C[C@H]1C ?
Cneo AK release: inactive; CFTR F508del cor: inactive; INS-1E GSIS act: inactive; rRNA inh HTS: inactive; miR122 inh: inactive

What do the screens show for `Cc1nc2ccccc2n1CC(=O)NCc1ccccc1`?
Cneo AK release: inactive; Env fusion inh: 82.7; INS-1E GSIS act: inactive; miR122 inh: inactive

What do the screens show for `CCOc1ccccc1N1CC(C(=O)Nc2ccc(S(=O)(=O)N3CCCCC3)cc2)CC1=O` (stereo not given)?
Cneo AK release: inactive; CFTR F508del cor: inactive; Env fusion inh: inactive; INS-1E GSIS act: inactive; rRNA inh HTS: inactive; miR122 inh: inactive

How did O=C(C1CCC1)N1CCN(c2ccnc3cc(Cl)ccc23)CC1 do in these assays?
CFTR F508del cor: inactive; Env fusion inh: inactive; INS-1E GSIS act: inactive; rRNA inh HTS: inactive

What do the screens show for `C[C@@H]1CN([C@H](C)CO)C(=O)c2cc(NS(C)(=O)=O)ccc2O[C@@H](C)CCCCO[C@@H]1CN(C)S(C)(=O)=O`?
Cneo AK release: inactive; CFTR F508del cor: inactive; Env fusion inh: inactive; INS-1E GSIS act: inactive; rRNA inh HTS: inactive; miR122 inh: inactive

What do the screens show for `COc1cc2cc(OC(C)=O)c3cc4c(cc3c2c(OC)c1OC)OCO4`?
CFTR F508del cor: inactive; Env fusion inh: inactive; INS-1E GSIS act: inactive

How did CC1(C)CC(=O)C=C(c2ccc(COC(=O)/C=C/c3ccccc3)cc2)C1=O do in these assays?
Cneo AK release: inactive; CFTR F508del cor: inactive; Env fusion inh: inactive; INS-1E GSIS act: inactive; rRNA inh HTS: inactive; miR122 inh: inactive

What do the screens show for `C[C@H](CO)N1C[C@H](C)[C@H](CN(C)S(=O)(=O)c2ccc(F)cc2)Oc2ccc(NC(=O)Nc3cccc4ccccc34)cc2CC1=O`?
Cneo AK release: inactive; CFTR F508del cor: inactive; Env fusion inh: 83[16.7 µM]; INS-1E GSIS act: inactive; rRNA inh HTS: inactive; miR122 inh: inactive

Results for COc1cccc(NC(=S)N2CCC(Cc3ccccc3)CC2)c1 ?
Cneo AK release: 117; CFTR F508del cor: inactive; Env fusion inh: inactive; INS-1E GSIS act: inactive; rRNA inh HTS: inactive; miR122 inh: inactive

How did COCC(=O)NC[C@@H]1N[C@@H](CO)[C@H]1c1ccc(C2=CCCC2)cc1 do in these assays?
Cneo AK release: 93; CFTR F508del cor: inactive; INS-1E GSIS act: inactive; rRNA inh HTS: inactive; miR122 inh: inactive

What do the screens show for `C[C@@H]1CCCCO[C@H](CN(C)Cc2ccc(C(F)(F)F)cc2)[C@@H](C)CN([C@@H](C)CO)C(=O)c2cc(NC(=O)NC3CCCCC3)ccc2O1`?
Cneo AK release: inactive; CFTR F508del cor: inactive; Env fusion inh: inactive; INS-1E GSIS act: inactive; rRNA inh HTS: inactive; miR122 inh: inactive

Results for CCCC#Cc1ccc([C@H]2[C@H](CO)N3C(=O)CN(C(=O)Nc4cc(F)ccc4F)C[C@@H]23)cc1 ?
CFTR F508del cor: 10.3; INS-1E GSIS act: inactive; rRNA inh HTS: inactive

How did C[C@@H]1CN([C@H](C)CO)S(=O)(=O)c2ccc(C#CC3CC3)cc2O[C@@H]1CN(C)CC1CCOCC1 do in these assays?
Cneo AK release: inactive; CFTR F508del cor: inactive; Env fusion inh: inactive; INS-1E GSIS act: inactive; rRNA inh HTS: inactive; miR122 inh: inactive

How did O=C(CN1CCN(Cc2ccc(Cl)cc2)C1=O)NCCCN1CCN(c2ccc(F)cc2)CC1 do in these assays?
Cneo AK release: inactive; Env fusion inh: 68; INS-1E GSIS act: inactive; miR122 inh: inactive

Results for CCOC(=O)NC(=O)COC(=O)CCCSc1nc2ccccc2s1 ?
CFTR F508del cor: inactive; Env fusion inh: inactive; INS-1E GSIS act: inactive; rRNA inh HTS: -26.6

How did Cc1cc(C)cc(OCC(=O)OCc2cc([N+](=O)[O-])cc3c2OCOC3)c1 do in these assays?
Cneo AK release: inactive; CFTR F508del cor: inactive; INS-1E GSIS act: inactive; rRNA inh HTS: inactive; miR122 inh: inactive

Screens: PubChem BioAssay, Broad Institute
